According to ChEMBL document CHEMBL5620435, “Elucidating the Mechanism of Metabolism of Cannabichromene by Human Cytochrome P450s” (J Nat Prod, 2024):
The source made the active and inactive calls. No cut-off for these calls is given here.

How the values were obtained:
BV-2 [1] = assay: Antiinflammatory activity in LPS-induced mouse BV-2 cells assessed as reduction in TNF-alpha production at 0.1 to 5 uM preincubated for 4 hrs followed by LPS stimulation for 24 hrs by ELISA; assay type: functional, cell-based; settings: dose 0.1-5 µM, time 28.0 hrs
How it was run: (§1)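 BV-2 microglia in high-glucose DMEM with 5% heat-inactivated FBS, 37 °C, 5% CO2. Cells (50 000/well) were pretreated with cannabinoids at 0.1, 1.0, 2.5 or 5.0 μM (ethanol 0.1% final) for 4 h, then stimulated with LPS (25 ng/mL) for 24 h. Medium was collected. NO was read by Griess assay at 540 nm against a sodium nitrite calibration curve. IL-6, TNFα and Arg1 were measured by ELISA.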

BV-2 [2] = assay: Cytotoxicity against mouse BV-2 cells assessed as reduction in cell viability at 0.1 to 5 uM incubated for 24 hrs by MTT assay; assay type: toxicity, cell-based; settings: bv-2, 24 h, dose 0.1-5 µM
How it was run: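 BV-2 cells were seeded at about 10 000/well and grown for 24 h. They were preincubated 4 h with cannabinoids at 0.1, 1.0, 2.5 or 5.0 μM (0.1% ethanol), then held 24 h with or without LPS (25 ng/mL). MTT reagent was added for 4 h at 37 °C, the formazan was dissolved, and absorbance was read at 570 nm.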

BV-2 [3] = assay: Antiinflammatory activity in LPS-induced mouse BV-2 cells assessed as reduction in IL-6 production at 0.1 to 5 uM preincubated for 4 hrs followed by LPS stimulation for 24 hrs by ELISA; assay type: functional, cell-based; settings: dose 0.1-5 µM, time 28.0 hrs; how it was run: as §1
BV-2 [4] = assay: Antiinflammatory activity in LPS-induced mouse BV-2 cells assessed as reduction in NO production at 0.1 to 5 uM preincubated for 4 hrs followed by LPS stimulation for 24 hrs by Griess reagent based assay; assay type: functional, cell-based; settings: dose 0.1-5 µM, time 28.0 hrs; how it was run: as §1
BV-2 [5] = assay: Antiinflammatory activity in LPS-induced mouse BV-2 cells assessed as reduction in IL-6 production preincubated for 4 hrs followed by LPS stimulation for 24 hrs by ELISA; assay type: functional, cell-based; settings: dose 0.1-5 µM, time 28.0 hrs; how it was run: as §1
BV-2 [6] = assay: Antiinflammatory activity in LPS-induced mouse BV-2 cells assessed as reduction in NO production preincubated for 4 hrs followed by LPS stimulation for 24 hrs by Griess reagent based assay; assay type: functional, cell-based; settings: dose 0.1-5 µM, time 28.0 hrs; how it was run: as §1
BV-2 [7] = assay: Antiinflammatory activity in LPS-induced mouse BV-2 cells assessed as reduction in TNF-alpha production preincubated for 4 hrs followed by LPS stimulation for 24 hrs by ELISA; assay type: functional, cell-based; settings: dose 0.1-5 µM, time 28.0 hrs; how it was run: as §1
BV-2 [8] = assay: Antiinflammatory activity in LPS-induced mouse BV-2 cells assessed as increase in Arg-1 production preincubated for 4 hrs followed by LPS stimulation for 24 hrs by ELISA; assay type: functional, cell-based; settings: dose 0.1-5 µM, time 28.0 hrs; how it was run: as §1

CCCCCc1cc(O)c2c(c1)OC(C)(CC/C=C(\C)CO)C=C2 (configuration not stated)
Activity (BV-2 [1]): inactive
Activity (BV-2 [2]): Non-Toxic
Activity (BV-2 [3]): inactive
Activity (BV-2 [4]): inactive

C=C(C)C(O)CCC1(C)C=Cc2c(O)cc(CCCCC)cc2O1 (configuration not stated)
Activity (BV-2 [5]): Active
Activity (BV-2 [6]): Dose-Dependent Effect
Activity (BV-2 [2]): Non-Toxic
Activity (BV-2 [7]): Dose-Dependent Effect

CCCCC(O)c1cc(O)c2c(c1)OC(C)(CCC=C(C)C)C=C2 (configuration not stated)
Activity (BV-2 [5]): Active
Activity (BV-2 [8]): Dose-Dependent Effect
Activity (BV-2 [2]): Non-Toxic
Activity (BV-2 [7]): Dose-Dependent Effect
